Results: ChEMBL document CHEMBL4359889 (Eur J Med Chem, 2019)

Columns and labels:
[1] = Drug uptake in human NCI-H2228 cells harboring EML4-fused ALK variant 3 at 1 uCi incubated for 30 mins by radioactivity-based assay; type: ADME, cell-based; details: nci-h2228, 0.5 h
Outline: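 H2228 cells seeded at 10⁶ per well in RPMI-1640 with 10% FBS. Wells washed twice with ice-cold PBS, cells trypsinized 5 min at 37°C, then gamma counted. Uptake given as cpm per million cells, in triplicate.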

[2] = Biodistribution in nude mouse assessed as accumulation in brain tissue at 100 uCi, iv measured for 60 mins by PET imaging analysis; type: ADME, organism-based; details: in vivo, 1 h
Outline: (§1)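 Dynamic PET 0–10 min after injection under anesthesia, then 10-min static scans at 30 and 60 min. Regions of interest drawn on decay-corrected whole-body coronal images and converted to %ID/cc. Mean ± SD.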

[3] = Biodistribution in nude mouse assessed as accumulation in muscle tissue at 100 uCi, iv measured for 60 mins by PET imaging analysis; type: ADME, organism-based; details: in vivo, 1 h; outline: as §1
NCI-H441 = assay: Cytotoxicity in human H441 cells incubated for 72 hrs by alamar blue reagent based assay; type: cell-based
Outline: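 Cells seeded at 8,000 per well in RPMI-1640 with 10% FBS, dosed next day across a concentration range for 72 h. Alamar Blue (1:10, in phenol red-free RPMI with 10% FBS) added for 4 h, fluorescence read at ex 530/em 580 nm. IC50 from curve fit; triplicate in three independent sets, mean ± SD.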

NCI-H2228 = assay: Cytotoxicity in human NCI-H2228 cells harboring EML4-fused ALK variant 3 incubated for 72 hrs by alamar blue reagent based assay; type: functional, cell-based; details: NCI-H2228, 72 h
[4] = Drug uptake in human H441 cells at 1 uCi incubated for 30 mins by radioactivity-based assay; type: ADME, cell-based; details: nci-h441, 0.5 h
Outline: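 Medium removed, two ice-cold PBS washes, trypsinised 5 min at 37°C, gamma counted. Uptake expressed as counts per minute per million cells; triplicate.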

[5] = Octanol/water partition coefficient, logP of compound at 1 uCi vortex for 5 mins and repeated for 4 times by gamma counter method; type: physicochemical
Outline: (§2)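 Vortexed 5 min, repeated four times, then centrifuged 2×5 min at 4000 rpm, 4°C. Value taken from the ratio of octanol to aqueous activity.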

[6] = Lipophilicity, log D of the compound in octanol/pH 7.4 PBS vortex at 1 uCi for 5 mins and repeated for 4 times by gamma counter method; type: physicochemical; details: octanol/water, pH 7.4, 5 min; outline: as §2
[7] = Biodistribution in nude mouse assessed as accumulation in brain tissue at 100 uCi, iv measured for 5 mins by PET imaging analysis; type: ADME, organism-based; details: in vivo; outline: as §1
[8] = Biodistribution in nude mouse assessed as accumulation in brain tissue at 100 uCi, iv measured for 10 mins by PET imaging analysis; type: ADME, organism-based; details: in vivo; outline: as §1
[9] = Biodistribution in nude mouse assessed as accumulation in brain tissue at 100 uCi, iv measured for 30 mins by PET imaging analysis; type: ADME, organism-based; details: in vivo, 0.5 h; outline: as §1
[10] = Biodistribution in nude mouse assessed as accumulation in heart tissue at 100 uCi, iv measured for 5 mins by PET imaging analysis; type: ADME, organism-based; details: in vivo; outline: as §1
[11] = Biodistribution in nude mouse assessed as accumulation in heart tissue at 100 uCi, iv measured for 10 mins by PET imaging analysis; type: ADME, organism-based; details: in vivo; outline: as §1
[12] = Biodistribution in nude mouse assessed as accumulation in heart tissue at 100 uCi, iv measured for 30 mins by PET imaging analysis; type: ADME, organism-based; details: in vivo, 0.5 h; outline: as §1
[13] = Biodistribution in nude mouse assessed as accumulation in heart tissue at 100 uCi, iv measured for 60 mins by PET imaging analysis; type: ADME, organism-based; details: in vivo, 1 h; outline: as §1
[14] = Biodistribution in nude mouse assessed as accumulation in liver tissue at 100 uCi, iv measured for 5 mins by PET imaging analysis; type: ADME, organism-based; details: in vivo; outline: as §1
[15] = Biodistribution in nude mouse assessed as accumulation in liver tissue at 100 uCi, iv measured for 10 mins by PET imaging analysis; type: ADME, organism-based; details: in vivo; outline: as §1
[16] = Biodistribution in nude mouse assessed as accumulation in liver tissue at 100 uCi, iv measured for 30 mins by PET imaging analysis; type: ADME, organism-based; details: in vivo, 0.5 h; outline: as §1
[17] = Biodistribution in nude mouse assessed as accumulation in liver tissue at 100 uCi, iv measured for 60 mins by PET imaging analysis; type: ADME, organism-based; details: in vivo, 1 h; outline: as §1
[18] = Biodistribution in nude mouse assessed as accumulation in kidney tissue at 100 uCi, iv measured for 5 mins by PET imaging analysis; type: ADME, organism-based; details: in vivo; outline: as §1
[19] = Biodistribution in nude mouse assessed as accumulation in kidney tissue at 100 uCi, iv measured for 10 mins by PET imaging analysis; type: ADME, organism-based; details: in vivo; outline: as §1
[20] = Biodistribution in nude mouse assessed as accumulation in kidney tissue at 100 uCi, iv measured for 30 mins by PET imaging analysis; type: ADME, organism-based; details: in vivo, 0.5 h; outline: as §1
[21] = Biodistribution in nude mouse assessed as accumulation in kidney tissue at 100 uCi, iv measured for 60 mins by PET imaging analysis; type: ADME, organism-based; details: in vivo, 1 h; outline: as §1
[22] = Biodistribution in nude mouse assessed as accumulation in muscle tissue at 100 uCi, iv measured for 5 mins by PET imaging analysis; type: ADME, organism-based; details: in vivo; outline: as §1
[23] = Biodistribution in nude mouse assessed as accumulation in muscle tissue at 100 uCi, iv measured for 10 mins by PET imaging analysis; type: ADME, organism-based; details: in vivo; outline: as §1
[24] = Biodistribution in nude mouse assessed as accumulation in muscle tissue at 100 uCi, iv measured for 30 mins by PET imaging analysis; type: ADME, organism-based; details: in vivo, 0.5 h; outline: as §1

C[C@@H](Oc1cc(-c2cnn(C3CCN(CC[18F])CC3)c2)cnc1N)c1c(Cl)ccc(F)c1Cl
Drug uptake [1]: Active
Drug uptake [2]: 1.8 %ID/cc
Drug uptake [3]: 1.2 %ID/cc

CCc1cc2c(cc1N1CCC(N3CCOCC3)CC1)C(C)(C)c1[nH]c3cc(C#N)ccc3c1C2=O [ALECTINIB]
IC50 (NCI-H441): Non-Toxic

CCc1cc2c(cc1N1CCC(N3CCOCC3)CC1)C(C)(C)c1c(c3ccc(C#N)cc3n1CCF)C2=O
IC50 (NCI-H2228): 0.01 µM
IC50 (NCI-H441): Non-Toxic

C[C@@H](Oc1cc(-c2cnn(C3CCN(CCF)CC3)c2)cnc1N)c1c(Cl)ccc(F)c1Cl
IC50 (NCI-H2228): 7.5 µM

CCc1cc2c(cc1N1CCC(N3CCOCC3)CC1)C(C)(C)c1c(c3ccc(C#N)cc3n1CC[18F])C2=O
Drug uptake [4]: Active

Cc1cc(Nc2ncc(Cl)c(Nc3ccccc3S(=O)(=O)C(C)C)n2)c(OC(C)C)cc1C1CCN(CC[18F])CC1
logP [5]: 0.97
logD [6]: 1.51
Drug uptake [1]: Active
Drug uptake [7]: 6.6 %ID/cc
Drug uptake [8]: 6.5 %ID/cc
Drug uptake [9]: 4.6 %ID/cc
Drug uptake [2]: 4 %ID/cc
Drug uptake [10]: 9.1 %ID/cc
Drug uptake [11]: 7 %ID/cc
Drug uptake [12]: 3.1 %ID/cc
Drug uptake [13]: 2.6 %ID/cc
Drug uptake [14]: 16.8 %ID/cc
Drug uptake [15]: 17.9 %ID/cc
Drug uptake [16]: 9.5 %ID/cc
Drug uptake [17]: 6.4 %ID/cc
Drug uptake [18]: 20.2 %ID/cc
Drug uptake [19]: 18.2 %ID/cc
Drug uptake [20]: 7.2 %ID/cc
Drug uptake [21]: 5.7 %ID/cc
Drug uptake [22]: 3.6 %ID/cc
Drug uptake [23]: 3.9 %ID/cc
Drug uptake [24]: 2.4 %ID/cc
Drug uptake [3]: 2.1 %ID/cc

Cc1cc(Nc2ncc(Cl)c(Nc3ccccc3S(=O)(=O)C(C)C)n2)c(OC(C)C)cc1C1CCN(CCF)CC1
IC50 (NCI-H2228): 24.2 µM
